A selection: hits, their analogues and other compounds. The true share with any hit is near 2.5%.
HIV Env fusion: inhibitors of HIV-1 Env-driven cell-cell fusion, primary screen, HeLa-JRFL effector, CEM21 target cells, luciferase; 360,000 tested, 1.1% active; inhibition, % at 12.3 µM;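 active means mean replicate inhibition score of at least 50 and every replicate individually at or above 50; inconclusive means only one of the two criteria met; inactive means mean below 50 and not all replicates reaching 50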;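 further: 0% = plate neutral controls and 100% = maraviroc near 300 nM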
FN deposition inh: inhibitors of fibronectin matrix deposition, primary screen, AH1F cells, Alexa488-fibronectin fluorescence, plate reader | AID 743247, 2014 | 350,000 tested, 0.086% active | AH1F fibroblasts, overnight | inhibition, % at 12.6 µM;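 active means mean inhibition across replicates of 30% or more, regardless of how many single replicates reach that level; inconclusive means mean under 30% yet at least half of replicates reach 30%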;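 further: positive control wells lacked labelled fibronectin entirely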
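Assay system: AH1F fibroblasts assembling fluorescent fibronectin matrix; Amount: 10000 AH1F cells per well; Buffer or medium: DMEM, 2% serum; Probe or stimulus: Alexa488-fibronectin, 24 nM final in well; Doses: single compound dose, delivered by pin transfer; Incubation: 1 h adhesion, overnight exposure; Measured by: fluorescence 485/525 nm; Read-out: fibronectin deposition inhibition.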
PAX8 reporter: inhibitors of PAX8-driven TPO luciferase reporter, primary screen, RMG-I cells, single concentration | 360,000 tested, 1.2% active | inhibition, % at 12.6 µM | AID 652154, 2013 | SteadyGlo, 24 h;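 active means mean replicate inhibition at least 60% with every replicate also reaching 60%; inconclusive means only one of the two criteria is met; inactive means mean below 60% and not all replicates reaching 60%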;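 further: luciferase light reporting Pax8 driven TPO promoter activity; plate controls were median of neutral control wells for no effect and mitoxantrone controls for full effect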
N-glyco inh: increase of ERlucT glycosylation luciferase signal, primary screen, N-linked glycosylation inhibitor project, D54 ERlucT cells, luminescence, set 2. D54 ERlucT glycosylation luciferase reporter, 24 h; percent of 100 nM tunicamycin response. reporter increase, % at 12.5 µM. 360,000 tested, 0.23% active;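 active means mean luciferase reporter signal, scaled so untreated is 0 and the glycosylation-blocking control 100, at or above a set limit in every replicate; inconclusive means mean reaches the limit but not every replicate does; inactive means mean below the limit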;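 further: luciferase carries N-glycosylation sites so blocking glycosylation raises the light; 0% = median of neutral control wells and 100% = median of 100 nM tunicamycin wells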
EWS-Fli block: EWS/Fli-driven NR0B1 reporter inhibitors, primary screen, A673 cells, NR0B1 luciferase, luminescence, MLPCN library; viability-normalised; inhibition, % at 12.6 µM; 350,000 tested, 0.67% active; AID 651661, 2012;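 active means mean inhibition of at least 50% after viability correction, with every replicate also passing that limit; inconclusive means mean reaches 50% but only one of two replicates passes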;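 further: firefly luciferase signal divided by Alamar Blue viability fluorescence both relative to DMSO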
AF4-AF9 inh: inhibitors of AF4 peptide binding to AF9, primary screen, biochemical, AlphaScreen, biotin-AF4 peptide, FLAG-AF9, single point; 350,000 tested, 0.47% active; AID 651704, 2012; inhibition, % at 10 µM;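 active means every replicate reaching a set inhibition limit, whatever the replicate mean, cut at about 25% in these data; inconclusive means mean inhibition reaches that limit but some replicates miss it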;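 further: 0% = plate neutral control median and 100% = total signal loss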
Target sequence (P42568 whole entry, looked up): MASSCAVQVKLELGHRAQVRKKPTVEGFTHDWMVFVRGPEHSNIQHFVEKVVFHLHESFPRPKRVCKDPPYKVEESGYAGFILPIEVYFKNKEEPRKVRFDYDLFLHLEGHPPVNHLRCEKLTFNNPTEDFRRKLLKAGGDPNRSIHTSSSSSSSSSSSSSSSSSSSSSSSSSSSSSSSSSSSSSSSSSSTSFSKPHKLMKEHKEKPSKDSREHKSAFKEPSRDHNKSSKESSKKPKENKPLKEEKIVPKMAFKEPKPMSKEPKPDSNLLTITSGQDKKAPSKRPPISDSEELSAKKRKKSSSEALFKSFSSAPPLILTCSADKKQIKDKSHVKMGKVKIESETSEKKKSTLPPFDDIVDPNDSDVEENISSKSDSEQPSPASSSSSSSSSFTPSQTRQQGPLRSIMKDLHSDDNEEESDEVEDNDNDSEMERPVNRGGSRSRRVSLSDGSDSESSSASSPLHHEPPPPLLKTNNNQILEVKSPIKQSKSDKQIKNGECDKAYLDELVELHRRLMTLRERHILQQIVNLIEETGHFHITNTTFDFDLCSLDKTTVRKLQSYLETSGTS
An asterisk follows results filed as active; ? = inconclusive; · = no result shown; ! = not confirmed by another sample; [ ] = another dose, or the depositor's remark.

SMILES | HIV Env fusion | FN deposition inh | PAX8 reporter | N-glyco inh | EWS-Fli block | AF4-AF9 inh
COc1cccc(C2=CC(=O)CC(C)(C)C2)c1OC | 11 | 10 | -1 | 2 | -8 | 1
N#CCCN(C(=O)CN1CCN(S(=O)(=O)c2ccc3c(c2)OCCO3)CC1)c1ccc(F)cc1 | 2 | 5 | 12 | 0 | -4 | 2
CC(=O)Nc1cc(-c2cccc(C(=O)NCCN(C)C)c2)cn2c(-c3cccc(C(F)(F)F)c3)cnc12 | 32 | 10 | 106* | -8 | 55* | 26*
Cc1cc(S(=O)(=O)c2ccc(Cl)cc2)nc(S(=O)(=O)c2ccc(Cl)cc2)c1C#N | -154 | -15 | 83* | -7 | 64* | -5
C[C@@H]1CN([C@H](C)CO)C(=O)c2cc(/C=C/c3ccccc3)cnc2O[C@@H]1CN(C)C(=O)C1CC1 | · | 4 | 74* | · | -14 | 1
O=c1c2ccccc2ncn1CCCOc1ccccc1[N+](=O)[O-] | -69 | 8 | · | -1 | · | ·
CN1C[C@@H](O)COC[C@@H]2O[C@@H](CC(=O)N3CCN(c4ccccc4)CC3)CC[C@H]21 | 2[16.7 µM] | -4 | 2 | · | 2 | 0
COc1cc2c(cc1OC)C(C)N(C(=O)c1nccnc1C(=O)O)CC2 (stereo not given) | -8 | 9 | 11 | 0 | 1 | 3
C[C@@H]1CCCCO[C@H](CN(C)Cc2ccncc2)[C@H](C)CN([C@@H](C)CO)C(=O)c2cc(NC(=O)NC3CCCCC3)ccc2O1 | -423[16.7 µM] | 3 | 83* | · | 56* | -1
CN(c1cccc(Cl)c1)S(=O)(=O)c1cccc(C(=O)Nc2nc3ccccc3[nH]2)c1 | 43 | 12 | 71* | -5 | 19 | 6
COc1cccc(NC(=O)CSc2nnc(Cc3cccs3)n2-c2ccc(C)cc2)c1 | 84* | · | · | -1 | · | ·
CCOC(=O)c1ccc(NC(=O)Cn2nc(C)c3ccccc3c2=O)cc1 | 21 | -6 | 15 | 1 | -2 | 4
CC1(C(=O)NCc2ccccc2)Cc2c(-c3cccc(C(N)=O)c3)ccnc2O1 (stereo not given) | -5 | 7 | 51 | ? | 58* | 2
O=C(Nc1cc(Cl)cc(Cl)c1)C(c1ccccc1)N1CCCCC1 (stereo not given) | 75* | -3 | -11 | -4 | · | ·
C[C@@H]1CN([C@@H](C)CO)C(=O)Cc2cc(NC(=O)Nc3ccccc3)ccc2O[C@H]1CN(C)Cc1ccc(Oc2ccccc2)cc1 | 9[16.7 µM] | · | 82* | · | 23 | 3
C[C@@H]1CN([C@@H](C)CO)C(=O)c2cc(C#CCN(C)C)cnc2O[C@H]1CN(C)Cc1ccc(-c2ccccc2)cc1 | 12[16.7 µM] | · | · | · | 73*! | 34*!
CC(=O)N1N=C(c2ccc(NS(=O)(=O)c3ccccc3)cc2)CC1c1ccco1 (stereo not given) | · | 7 | 27 | 24 | 54* | 6
CC(=O)c1cccc(N(CC(=O)NC2CCCCC2)C(=O)c2csnn2)c1 | 3 | 9 | 1 | 2 | 8 | 34*
COc1ccc2c3c(n(C)c2c1)[C@@H](CO)N(C(=O)c1ccccc1)CC31CN(CC2CC2)C1 | · | · | · | · | -6 | 11
CN1c2ccc(C#Cc3cccnc3)cc2[C@H]2[C@H](CCN2S(=O)(=O)c2cccc(F)c2)[C@H]1CO | · | 6 | 12 | · | 12 | 0
CO[C@@H]1CN(C)C(=O)c2ccc(NC(=O)NC3CCCCC3)cc2OC[C@@H](C)N(CCc2ccccc2)C[C@H]1C | · | 11 | 66* | · | 7 | 1
COc1ccc(CN(C)C[C@H]2Oc3ccc(NS(C)(=O)=O)cc3CC(=O)N([C@@H](C)CO)C[C@H]2C)cc1 | -43[16.7 µM] | · | 15 | · | -9 | 0
COc1ccc(S(=O)(=O)/N=C2/NC(=O)/C(=C\c3cc(OC)c(OC)cc3[N+](=O)[O-])S2)cc1 | 40* | 4 | 4 | 2 | · | ·
C[C@@H]1CN([C@H](C)CO)C(=O)c2cc(NC(=O)Nc3cccc4ccccc34)ccc2O[C@@H](C)CCCCO[C@H]1CN(C)Cc1ccc2c(c1)OCO2 | 19[16.7 µM] | · | 69* | · | ? | ·
O=C(Nc1cccc(C(F)(F)F)c1)N1CCC(c2nc(-c3ccc(F)cc3)no2)CC1 | 69* | -8 | · | -3 | · | ·
SMILES | HIV Env fusion | FN deposition inh | PAX8 reporter | N-glyco inh | EWS-Fli block | AF4-AF9 inh
COc1ccc2c3c(n(C)c2c1)[C@H](CO)N(CC1CC1)CC31CCN(C(=O)c2ccc3c(c2)OCO3)CC1 | · | · | · | · | 9 | 2
COc1ccc2c3c([nH]c2c1)[C@@H](CO)N(C(=O)c1cnccn1)CC31CCN(C(=O)c2cnccn2)CC1 | · | · | · | · | 2 | 2
C[C@@H]1CCCCO[C@@H](CN(C)C(=O)Nc2ccc(C(F)(F)F)cc2)[C@@H](C)CN([C@H](C)CO)C(=O)c2cc(NS(=O)(=O)c3ccc(Cl)cc3)ccc2O1 | -1[16.7 µM] | -7 | 82*! | · | -3 | -2
CO[C@H]1CN(C)C(=O)c2cc(NC(=O)c3cccc(F)c3)ccc2OC[C@@H](C)N(CC2CC2)C[C@@H]1C | · | -1 | -10 | · | 0 | -8
C/C(=N\NC(=S)Nc1cccc(C)c1)c1ccco1 | -22 | 3 | 6 | 0 | -55 | 36*
C[C@H](CO)N1C[C@H](C)[C@@H](CN(C)C(=O)[C@H](C)c2ccccc2)OCc2ccccc2-c2ccccc2C1=O | 20[16.7 µM] | -15 | 4 | · | -5 | -1
CC(Oc1ccc(F)cc1)c1nnc(SCC(=O)N(c2ccccc2)C2CCS(=O)(=O)C2)o1 (stereo not given) | 45 | -1 | 4 | -2 | 12 | -6
O=C(C[C@@H]1C=C[C@@H](NC(=O)CN2CCOCC2)[C@@H](CO)O1)NCCc1ccncc1 | · | -13 | · | · | -1 | -4
OC[C@H]1Nc2ccc(-c3ccccc3)cc2[C@@H]2[C@H]1CCN2Cc1ccccc1F | · | -19 | 58 | · | 6 | 2
CCOc1c2ccc(C(=O)NCCc3ccc(C)cc3)cc2nn1CC | -3 | -3 | -9 | 5 | -7 | -18
Cn1c(NCc2c(O)ccc3ccccc23)nc2ccccc21 | 71* | -8 | · | -11 | · | ·
COc1ccc(NC(=O)N(C)C[C@@H]2OCCCC[C@H](C)Oc3ccc(NS(=O)(=O)c4c(C)noc4C)cc3C(=O)N([C@H](C)CO)C[C@@H]2C)cc1 | -28[16.7 µM] | · | 5 | · | -1 | ·
CCOc1ccc(-n2c(SCc3cc(=O)oc4cc(C)ccc34)nnc2-c2cccnc2)cc1 | · | -2 | 65* | 4 | 10 | 17
C[C@H](CO)N1C[C@H](C)[C@@H](CN(C)S(=O)(=O)c2ccccc2)Oc2c(NC(=O)Cc3ccccc3)cccc2C1=O | -42 | -2 | -2 | 28* | 9 | -2
C[C@H]1CN([C@@H](C)CO)S(=O)(=O)c2ccc(C3=CCCC3)cc2O[C@H]1CN(C)S(=O)(=O)c1ccc(F)cc1 | 24[16.7 µM] | · | · | · | -3 | 0
C[C@H](CO)N1C[C@H](C)[C@H](CN(C)Cc2ccccc2)Oc2c(NC(=O)Nc3ccc4c(c3)OCO4)cccc2C1=O | 65*[16.7 µM] | · | -3 | · | -5 | 7
